From PubChem BioAssay
Ecoli tolC: growth inhibitors of E. coli BW25113 tolC mutant. growth inhibition, % at 10 µM (by protocol). 2.2% of 65,000 active. OD615;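 active = growth inhibition at or above a cutoff equal to the mean over every tested compound plus 3 SD, cut at about 60% in these data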;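 also: growth measured after 20 h incubation at 37 °C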
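Test system: E. coli BW25113 ΔtolC::kan bacteria | Medium: Kanamycin-containing LB broth (50 µg/mL) | Dosing: One dose of 10 µM final | Times: 20 h incubation with compound, 37 °C | Detection: Optical density read at 615 nm | Read-out basis: Percent growth inhibition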
Mac1 fbg enh: CD11b/CD18-fibrinogen binding enhancement; P05107+P11215; K562 CD11b/CD18 adhesion to fibrinogen, ATPlite luminescence; activation, % at 10 µM; 0.07% of 93,000 active; AID 1499;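 active = 10 µM primary screen giving 50% or more activity, confirmed by 40% or more on retest at that dose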
Target sequence (P05107 whole entry, looked up, other chains not shown): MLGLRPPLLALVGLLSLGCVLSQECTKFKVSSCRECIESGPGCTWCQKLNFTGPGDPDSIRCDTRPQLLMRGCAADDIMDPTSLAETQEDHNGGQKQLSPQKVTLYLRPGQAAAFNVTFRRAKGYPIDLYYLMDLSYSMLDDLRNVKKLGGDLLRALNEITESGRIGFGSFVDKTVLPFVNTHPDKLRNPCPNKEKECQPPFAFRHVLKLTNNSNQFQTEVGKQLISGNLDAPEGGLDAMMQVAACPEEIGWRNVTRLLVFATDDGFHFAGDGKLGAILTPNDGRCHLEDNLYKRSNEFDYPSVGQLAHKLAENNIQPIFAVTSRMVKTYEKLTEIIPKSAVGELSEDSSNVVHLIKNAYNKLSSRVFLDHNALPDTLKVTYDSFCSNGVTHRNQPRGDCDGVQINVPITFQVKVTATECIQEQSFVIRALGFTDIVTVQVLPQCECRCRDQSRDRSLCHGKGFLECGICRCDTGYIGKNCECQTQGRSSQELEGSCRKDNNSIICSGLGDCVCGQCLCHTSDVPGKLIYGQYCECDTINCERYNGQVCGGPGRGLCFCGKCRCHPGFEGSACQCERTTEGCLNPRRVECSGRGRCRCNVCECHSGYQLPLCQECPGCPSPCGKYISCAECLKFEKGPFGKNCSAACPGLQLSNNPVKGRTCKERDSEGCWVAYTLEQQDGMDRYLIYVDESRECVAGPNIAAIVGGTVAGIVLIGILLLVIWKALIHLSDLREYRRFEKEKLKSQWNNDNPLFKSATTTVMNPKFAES
Ecoli WT expand: blocks growth of wild type E. coli BW25113 | OD600 absorbance | growth inhibition, % at 100 µM | 0.15% of 98,000 active;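 active = growth inhibition above about 50% at one test dose, limit read from the data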;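 also: growth measured after 20 h incubation at 37 °C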
CD11b adhes inh: blocks human CD11b/CD18 adhesion to fibrinogen; P05107+P11215; K562 CD11b/CD18 adhesion to fibrinogen, ATPlite luminescence; Mn2+ added to activate the integrin; inhibition, % at 10 µM; 0.54% of 93,000 active; AID 1497;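 active = primary inhibition of 50% or more at 10 µM, then 40% or more on retest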
* = called active by the depositor; . = not tested or not shown. This is one part of a sample in which hits are shown more often than they occur.

SMILES	Ecoli tolC	Mac1 fbg enh	Ecoli WT expand	CD11b adhes inh
Cc1ccc(NC(=O)CCCN2C(=O)/C(=C/C=C/c3ccccc3)SC2=S)cc1	.	17	.	11
CN(C)c1ccc(C(=O)Nc2nnc(-c3ccc(Cl)cc3)o2)cc1	47	43	-18	-4
COC(=O)CSc1nc(N2CCCCC2)c2c(c1C#N)CCCC2	64*	8	-8	44
COc1ccc(CCNc2oc(COc3ccc(F)cc3)nc2C#N)cc1	96*	8	1	10
O=C(Nc1cccc(C(F)(F)F)c1)c1ccco1	14	.	2	.
CC(OC(=O)c1ccccc1NCc1ccco1)C(=O)Nc1ncc(Cl)cc1Cl (stereo unspecified)	61*	-2	-1	6
CC(NS(=O)(=O)c1ccc(Br)cc1)C(=O)NCCc1ccccc1 (stereo unspecified)	.	1	.	2
CCOc1cccc(-c2nc3cc(C)ccc3o2)c1	100*	-3	0	7
Cc1ccc(C2CC(c3cccc(Br)c3)Nc3nnnn32)cc1 (stereo unspecified)	67*	6	-9	-15
Cc1cccc(NC(=O)CCc2ccc(S(=O)(=O)NC3CCCCC3)cc2)c1	.	-4	-8	-12
COc1ccc(NC(=O)Cc2coc3cc(C)c(C(C)C)cc23)cc1S(=O)(=O)N1CCOCC1	.	2	.	93
COc1ccc(CN2CCCC2C(=O)Nc2ccc(OC)c(OC)c2)cc1OC (stereo unspecified)	-5	-2	-4	-2
O=C(CSc1ccccc1)Nc1ccncc1	-2	-5	15	-3
COc1ccc(O)c(C(=O)CC(=O)c2ccc(F)cc2)c1	100*	1	10	0
COc1ccc2cc(C(=O)Nc3ccc(Cl)cc3)sc(=O)c2c1OC	.	48	.	-10
CSCSC1=C(C#N)C(c2ccc(Cl)cc2)C(C(C)=O)=C(C)N1 (stereo unspecified)	96*	3	-19	12
O=c1[nH]c(N2CCCCC2)nc2c1CCCC2	-30	0	9	-11
COc1ccc(-c2nc3ccc(N4CCCC4)cc3c(=O)[nH]2)cc1OC	.	41	-6	-7
COc1ccc2[nH]c(=O)c(CNc3cccc(C)c3)cc2c1	.	-1	-1	21
Oc1c(Br)cc(Br)cc1/C=N/c1nc2c(s1)CCCC2	.	.	67*	.
COc1ccc(C2C(C(C)=O)=C(C)N=c3s/c(=C\c4ccc5c(c4)OCO5)c(=O)n32)c(OC)c1 (stereo unspecified)	6	.	.	.
COc1cccc(-c2cc(C(=O)N3CCCc4ccccc43)no2)c1	55	.	-9	.
O=C(Nc1ccccc1N1CCCCC1)c1ccccc1F	88*	-3	2	17
Cc1ccccc1-c1n[nH]c(=S)n1/N=C/c1c(C)nn(-c2ccccc2)c1C	.	13	.	-4
COc1ccc(C(=O)/C=C/Nc2ccc([N+](=O)[O-])cc2C)cc1OC	.	53*	-1	1
SMILES	Ecoli tolC	Mac1 fbg enh	Ecoli WT expand	CD11b adhes inh
NC(=O)NC(=O)CSc1cccc(C(F)(F)F)c1	-14	.	1	.
COc1ccccc1-c1cc(C(=O)NCc2ccc(Cl)cc2)no1	-4	.	-3	.
Fc1ccc(NC(=S)Nc2ccccc2OC(F)F)cc1Cl	.	-10	.	101*
CSc1ncc(Cl)c(C(=O)C(C#N)c2nc3c(C)cc(C)cc3c(=O)[nH]2)n1 (stereo unspecified)	96*	.	-11	.
CSc1cc(C)n(-c2ccccc2)c(=S)c1C(C)=O	.	-3	7	-2
Cc1nc(CS(=O)(=O)c2ccc(Cl)cc2)cc(Sc2ccc(Cl)cc2)n1	.	3	1	11
Cc1cccc(N=c2oc3cc(O)ccc3cc2C(N)=O)c1	98*	-6	8	25
COC(=O)c1cc2c(ccn2-c2ccc(F)cc2)n1CC(=O)N1CCN(C(=O)c2ccco2)CC1	12	-6	-3	-11
COc1ccccc1-c1cc(C(=O)NCc2ccc(F)cc2)no1	92*	0	-10	-1
O=C(Nc1ccccc1)N1CCCC(c2nc(-c3ccc(F)cc3)no2)C1 (stereo unspecified)	.	6	-14	4
CCOC(=O)C1=C(C)Nc2ncnn2C1c1c[nH]c2ccccc12 (stereo unspecified)	-2	8	4	3
CCCc1ccc(-c2cc(C(=O)Nc3ccc([N+](=O)[O-])cn3)c3ccccc3n2)cc1	.	-5	.	23
c1ccc(-c2cccc(-c3ccccn3)n2)nc1	73*	4	68*	-16
